# Calls of active or inactive are those of the source. The rule behind the calls is not given here.
# Tests used:
# [1] = target: T1, Protein deacetylase HDAC6 (Homo sapiens, UniProt Q9UBN7); test: Inhibition of human recombinant HDAC6 using Boc-lys(Ac)-AMC as substrate preincubated for 20 mins with substrate measured after 60 mins by fluorescence analysis
# T1 sequence (Q9UBN7 whole entry): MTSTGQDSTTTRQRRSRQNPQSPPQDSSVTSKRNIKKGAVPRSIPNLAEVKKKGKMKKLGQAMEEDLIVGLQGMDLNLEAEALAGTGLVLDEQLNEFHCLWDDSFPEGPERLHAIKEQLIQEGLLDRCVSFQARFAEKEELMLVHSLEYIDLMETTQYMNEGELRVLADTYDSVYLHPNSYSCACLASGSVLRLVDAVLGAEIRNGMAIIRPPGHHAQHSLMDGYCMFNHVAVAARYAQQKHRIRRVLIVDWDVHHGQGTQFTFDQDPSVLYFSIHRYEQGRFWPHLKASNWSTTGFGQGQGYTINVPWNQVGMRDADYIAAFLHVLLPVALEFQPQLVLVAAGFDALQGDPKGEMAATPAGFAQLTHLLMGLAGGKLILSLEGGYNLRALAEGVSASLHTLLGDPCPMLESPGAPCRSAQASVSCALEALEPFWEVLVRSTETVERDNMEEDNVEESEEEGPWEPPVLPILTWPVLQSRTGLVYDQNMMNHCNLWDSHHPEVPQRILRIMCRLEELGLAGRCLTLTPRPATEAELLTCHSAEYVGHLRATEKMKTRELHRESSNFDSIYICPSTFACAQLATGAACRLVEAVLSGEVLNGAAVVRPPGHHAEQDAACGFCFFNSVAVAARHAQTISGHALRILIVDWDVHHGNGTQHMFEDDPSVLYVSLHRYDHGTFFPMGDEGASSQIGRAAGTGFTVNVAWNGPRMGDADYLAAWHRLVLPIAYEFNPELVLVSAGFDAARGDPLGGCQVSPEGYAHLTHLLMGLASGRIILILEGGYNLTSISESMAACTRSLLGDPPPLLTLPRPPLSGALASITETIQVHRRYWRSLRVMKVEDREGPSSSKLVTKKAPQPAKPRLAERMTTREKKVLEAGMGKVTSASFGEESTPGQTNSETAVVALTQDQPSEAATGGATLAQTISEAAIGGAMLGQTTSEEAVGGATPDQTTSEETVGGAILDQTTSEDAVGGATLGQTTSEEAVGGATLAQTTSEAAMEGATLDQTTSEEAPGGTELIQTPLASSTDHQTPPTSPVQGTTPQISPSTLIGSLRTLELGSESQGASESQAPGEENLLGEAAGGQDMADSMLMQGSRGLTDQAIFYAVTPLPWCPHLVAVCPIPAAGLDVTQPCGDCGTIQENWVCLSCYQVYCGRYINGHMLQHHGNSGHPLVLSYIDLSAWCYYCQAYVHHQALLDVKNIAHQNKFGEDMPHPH
# Histone deacetylase 1 = Histone deacetylase 1 (Homo sapiens, UniProt Q13547); test: Inhibition of human recombinant HDAC1 using Boc-lys(Ac)-AMC as substrate preincubated for 20 mins with substrate measured after 60 mins by fluorescence analysis
# [2] = target: T2, Histone deacetylase-like amidohydrolase (Alcaligenes sp. (strain DSM 11172) (Bordetella sp. (strain FB188))) (UniProt Q70I53); test: Inhibition of Bordetella sp. (strain FB188) N-terminus His-tagged HDAH expressed in Escherichia coli BL21 (DE3) up to 100 uM; settings: Alcaligenaceae bacterium FB188
# T2 sequence (whole entry): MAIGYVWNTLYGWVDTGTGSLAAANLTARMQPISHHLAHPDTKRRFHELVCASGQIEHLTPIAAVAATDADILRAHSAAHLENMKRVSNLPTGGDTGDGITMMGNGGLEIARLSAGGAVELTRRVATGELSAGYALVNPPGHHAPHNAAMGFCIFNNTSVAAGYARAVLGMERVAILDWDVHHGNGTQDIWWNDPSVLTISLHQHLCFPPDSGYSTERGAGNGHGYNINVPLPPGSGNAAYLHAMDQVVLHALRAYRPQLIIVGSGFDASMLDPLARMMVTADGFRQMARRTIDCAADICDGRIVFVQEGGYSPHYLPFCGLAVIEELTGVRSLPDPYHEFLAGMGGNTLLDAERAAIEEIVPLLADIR
# Method in brief: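 Recombinant N-terminal His6-tagged HDAH from Bordetella strain FB188, expressed in E. coli BL21, purified on zinc-loaded His-Trap column, eluted with 500 mM imidazole, dialyzed into assay buffer (>98% pure by SDS-PAGE). Tested directly against compounds; thiols generated in situ from disulfides with TCEP.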
# Histone deacetylase 8 = target: T3, Histone deacetylase 8 (Homo sapiens, UniProt Q9BY41); test: Inhibition of human recombinant HDAC8 using Boc-lys(Ac)-AMC as substrate preincubated for 20 mins with substrate measured after 60 mins by fluorescence analysis
# T3 sequence (Q9BY41 whole entry): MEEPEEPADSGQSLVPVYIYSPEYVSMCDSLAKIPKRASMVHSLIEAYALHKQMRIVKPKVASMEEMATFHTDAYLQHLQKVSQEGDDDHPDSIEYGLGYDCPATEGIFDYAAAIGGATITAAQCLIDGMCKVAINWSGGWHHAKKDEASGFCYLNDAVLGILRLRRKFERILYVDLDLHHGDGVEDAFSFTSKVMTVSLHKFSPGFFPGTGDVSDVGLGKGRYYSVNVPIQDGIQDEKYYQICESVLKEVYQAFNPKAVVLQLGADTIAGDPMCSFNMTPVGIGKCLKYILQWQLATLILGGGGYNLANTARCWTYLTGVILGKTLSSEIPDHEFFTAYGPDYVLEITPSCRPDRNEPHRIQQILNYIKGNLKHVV
# A549 = test: Growth inhibition of human A549 cells after 96 hrs by sulphorhodamine B assay; type: functional; settings: A549, 96 h
# Method in brief: (§1)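 SRB growth assay; MCF7 and WI38 seeded 4000 cells/well, A549 2000 cells/well, attached overnight, then exposed to freshly made drug solutions (0.1 to 50 μM) for 96 h. Fixed with cold 10% TCA, stained with 0.4% SRB; absorbance at 540 nm as percent of untreated control, IC50 from mean absorbance.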
# [3] = Growth inhibition of human WI38 cells after 96 hrs by sulphorhodamine B assay; type: cell-based; settings: WI-38 cells; method in brief: as §1
# MCF7 = test: Selectivity index, ratio of GI50 for human WI38 cells to GI50 for human MCF7 cells; type: functional
# Histone deacetylase 1, sequence (Q13547 whole entry): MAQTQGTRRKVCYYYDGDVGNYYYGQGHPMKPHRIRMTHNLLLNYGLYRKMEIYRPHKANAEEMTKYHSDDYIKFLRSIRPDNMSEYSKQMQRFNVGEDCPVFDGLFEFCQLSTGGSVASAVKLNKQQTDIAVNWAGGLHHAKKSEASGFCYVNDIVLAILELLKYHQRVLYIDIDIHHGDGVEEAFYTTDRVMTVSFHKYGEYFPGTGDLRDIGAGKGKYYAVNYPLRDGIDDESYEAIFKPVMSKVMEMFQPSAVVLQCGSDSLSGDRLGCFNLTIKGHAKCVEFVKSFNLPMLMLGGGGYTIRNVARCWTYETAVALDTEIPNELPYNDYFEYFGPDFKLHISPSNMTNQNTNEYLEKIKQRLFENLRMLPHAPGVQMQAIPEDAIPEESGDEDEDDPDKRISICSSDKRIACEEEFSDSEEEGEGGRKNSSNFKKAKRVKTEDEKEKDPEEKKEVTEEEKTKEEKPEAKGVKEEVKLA
smiles,measurement,setting,value
N/N=C(\Cc1ccc(O)c(Br)c1)C(=O)NCCS,IC50,[1],1 µM
same,IC50,Histone deacetylase 1,0.005 µM
same,inhibition,[2],inactive
same,IC50,Histone deacetylase 8,13 µM
same,GI50,A549,33.4 µM
same,GI50 at 96 h,[3],37.2 µM
same,RatioGI50,MCF7,10

# Reference: ChEMBL document CHEMBL2046381, “Defining the mechanism of action and enzymatic selectivity of psammaplin A against its epigenetic targets” (J Med Chem, 2012)
